Measured values pooled from the literature.
Target: Mitogen-activated protein kinase 9 (MAPK9, Homo sapiens, UniProt P45984)

| SMILES | test | setting | measurement | value |
| --- | --- | --- | --- | --- |
| FC(F)c1nc2ccccc2n1-c1nc(N2CCOCC2)nc(N2CCOCC2)n1 | enzyme activity, inhibitor | 10 µM | remaining activity | 87% |
| CC(C)(C)c1nc(-c2cccc(NS(=O)(=O)c3c(F)cccc3F)c2F)c(-c2ccnc(N)n2)s1 | enzyme activity, inhibitor, radiometric | 1 µM | remaining activity | 105% |
| CN(C)C(=O)Cn1cc(-c2nc([C@@](C)(c3ccc(-c4cnc(N)nc4)cc3)C3CC3)no2)cn1 | cell-free assay, competition with immobilised ligand | 1 µM | remaining binding | 75% |
| Cc1ccc(C(=O)NCc2ccsc2)cc1C#Cc1cn(C(C)C)c2ncnc(N)c12 | enzyme activity, inhibitor | 1 µM | activity vs control | 85% |
| COc1ccc2c(O[C@@H]3C[C@H]4C(=O)N[C@]5(C(=O)O)CC5/C=C\CCCCC[C@H](NC(=O)OC5CCCC5)C(=O)N4C3)cc(-c3csc(NC(=O)C(C)C)n3)nc2c1C (some centres unmarked) | cell-free assay, competition with immobilised ligand | 1 µM | remaining binding | 71% |
| CC1(C)NC(=O)c2[nH]c3c(Cl)c(Cl)ccc3c2C1C#N (centres unmarked) | thermal stability, DSF | 10 µM | ΔTm | 0.8 °C |
| CCCS(=O)(=O)Nc1ccc(F)c(C(=O)c2c[nH]c3ncc(-c4ccc(Cl)cc4)cc23)c1F | enzyme activity, inhibitor | 1 µM | inhibition | < 10% |
| Cc1ccc(NC(=O)c2ccc(C)c(C(F)(F)F)c2)cc1C#Cc1nn(C2CCC(O)CC2)c2ncnc(N)c12 (centres unmarked) | cell-free assay | 10 µM | remaining signal | 13% |
| Cc1cc(NC(=O)c2cccc3cc(-c4cccc5[nH]nc(N)c45)ccc23)ccc1F | enzyme activity, inhibitor | 0.1 µM | activity vs control | 86% |
| O=C1CCc2cc(Nc3cc(OC4CCOCC4)c([N+](=O)[O-])cc3Cl)ccc2N1 | cell-free assay, competition with immobilised ligand | 1 µM | remaining binding | 86% |
| Cc1sc(C(=O)NC2COC2)cc1-n1cc(NC(=O)Nc2c(F)cccc2Cl)cn1 | enzyme activity, inhibitor | 10 µM | remaining activity | 51.9% |
| Cn1c2c(Cl)c(Cl)ccc2c2cc(N)[nH]c(=O)c21 | thermal stability, DSF | 10 µM | ΔTm | 0.7 °C |
| Cc1ccc(NC(=O)c2ccc(CN3CCN(C)CC3)cc2)cc1Nc1nc(-c2cccnc2)cs1 | cell-free assay | 0.5 µM | remaining signal | 110% |
| COc1cc2ncnc(Nc3ccc(Oc4ccccc4)cc3C)c2cc1OC | enzyme activity, inhibitor | 1 µM | inhibition | 5% |
| CN1CCC2(CC1)NC(=O)c1c(c3ccc(Cl)c(Cl)c3n1C)C2C#N (racemic) | thermal stability, DSF | 10 µM | ΔTm | -0.2 °C |
| CC(C)CC(=O)N1CCc2nc(-c3ccc(Br)cc3)nc(N(C)Cc3ccccc3)c2C1 | cell-free assay, competition with immobilised ligand | 0.1 µM | remaining binding | 72% |

| SMILES | test | setting | measurement | value |
| --- | --- | --- | --- | --- |
| CNC(=O)c1cc(Oc2ccc(NC(=O)Nc3ccc(Cl)c(C(F)(F)F)c3)cc2)ccn1 | enzyme activity, inhibitor | 10 µM | inhibition | 54% |
| Cn1nc(C(F)(F)F)cc1-c1cnc(N2CCc3cc(S(=O)(=O)Nc4c(F)cc(Cl)cc4F)cc(N4CCCC4=O)c32)nc1 | cell-free assay, competition with immobilised ligand | 1 µM | remaining binding | 95% |
| CC(C)(C)C(=O)c1sc(NC2CCCCC2)nc1N | enzyme activity, inhibitor | 10 µM | remaining activity | 90% |
| CC/C(=N\NC(=O)NCc1cccc(O)c1)c1ccc(O)c(C)c1O | enzyme activity, inhibitor | 0.1 µM | inhibition | -4.8% |
| Cn1c2c(c3ccc(Cl)c(Cl)c31)C(C#N)C1(CCOCC1)NC2=O (centres unmarked) | thermal stability, DSF | 10 µM | ΔTm | 0 °C |
| CC(=O)N1CCC(c2ccc(C(=O)NC3=NCCN3)cc2C(F)(F)F)CC1 | cell-free assay, competition with immobilised ligand | 1 µM | remaining binding | 92% |
| COc1cc(Cl)c(C(=O)N[C@@H](CN[C@H]2CC[C@@H](N)CC2)Cc2ccc(C#N)cc2)cc1-c1ccc(CN[C@H](C)c2ccc(C)cc2)o1 | enzyme activity, inhibitor | 1 µM | remaining activity | 93% |
| C[S+]([O-])c1ccc(-c2nc(-c3ccncc3)c(-c3ccc(F)cc3)[nH]2)cc1 (centres unmarked) | cell-free assay | 0.5 µM | remaining signal | 100% |
| Cn1c2c(c3ccc(Cl)c(Cl)c31)C(C#N)C(C)(C)NC2=O (centres unmarked) | thermal stability, DSF | 10 µM | ΔTm | 0.4 °C |
| CN(c1ncccc1CNc1nc(Nc2ccc3c(c2)CC(=O)N3)ncc1C(F)(F)F)S(C)(=O)=O | enzyme activity, inhibitor | 1 µM | inhibition | 12.4% |
| COc1cc(Nc2cnc(C#N)c(O[C@H](C)CN(C)C)n2)ncc1-c1cnn(C)c1 | enzyme activity, inhibitor, radiometric | 1 µM | remaining activity | 98% |
| CCN(CC)CCNC(=O)c1c(C)[nH]c(/C=C2\C(=O)Nc3ccc(F)cc32)c1C | cell-free assay | 0.5 µM | remaining signal | 96.7% |
| CNC(=O)Nc1ccc2c(c1)CC[C@@]21OC(=O)N(CC(=O)N(Cc2ccc(F)cc2)[C@@H](C)C(F)(F)F)C1=O | cell-free assay, competition with immobilised ligand | 1 µM | remaining binding | 70% |
| Oc1cccc(-c2nc(N3CCOCC3)c3oc4ncccc4c3n2)c1 | cell-free assay | 0.5 µM | remaining signal | 89.4% |
| Nc1nc(NC2CCCCC2)sc1C(=O)c1ccccc1 | enzyme activity, inhibitor | 10 µM | remaining activity | 39% |
| Cc1cc(NC(=O)c2cccc(S(F)(F)(F)(F)F)c2)cc(-n2ccn3nc(-c4cccnc4)cc23)c1 | cell-free assay, competition with immobilised ligand | 1 µM | remaining binding | 76.9% |
